Laboratory results reported in ChEMBL document CHEMBL1148262, “Stability studies of C-4',6' acetal benzylmaltosides synthesized as inhibitors of smooth muscle cell proliferation” (Bioorg Med Chem Lett, 2004).

Legend:
[1] = Half-life of compound at a pH of 3.5 was determined; format: ADME; conditions: pH 3.5
[2] = Half-life of compound at a pH of 4 was determined; format: ADME; conditions: pH 4
[3] = Half-life of compound at a pH of 2.5 was determined; format: ADME; conditions: pH 2.5
[4] = Half-life of compound at a pH of 4.5 was determined; format: ADME; conditions: pH 4.5
[5] = tested on: HASMC; test: Concentration inducing 50% inhibition of Human aortic smooth muscle cell (HASMC) proliferation; format: functional, cell-based
Method in brief: (§1)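 HASMC or HAEC from passage 3–6, grown to 70–80% confluence in 24-well plates, then held 24–48 h without serum or growth factors to make them quiescent. Restimulated with serum or growth factor for 24 h with 0.5 µCi/mL ³H-thymidine. Compounds were added from 50% ethanol stock at 1–100 µM. TCA-precipitable counts were measured in triplicate, as percent of stimulated control, and IC50 was derived.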

[6] = Stability of compound determined in medium mimicking stomach as percent remaining at 18-20 hr at a pH of 1; format: ADME; conditions: pH 1
[7] = Half-life of compound at a pH of 1.4 was determined; format: ADME; conditions: pH 1.4
[8] = Half-life of compound at a pH of 3 was determined; format: ADME; conditions: pH 3
[9] = Concentration inducing 50% inhibition of human aortic endothelial cell (HAEC) proliferation; format: functional, cell-based; method in brief: as §1
[10] = Half-life of compound at a pH of 1 was determined; format: ADME; conditions: pH 1
[11] = Percent degradation of compound at a pH of 1 over a 18 hr period; format: ADME; conditions: pH 1; read-out: Degradation
[12] = Half-life of compound at a pH of 1.9 was determined; format: ADME; conditions: pH 1.9
[13] = tested on: Rattus norvegicus; test: In vivo percent reduction in intimal thickening rat balloon injury model at a dose of 100 mg/kg; Range is 18-39 %; format: functional

half-life [1] | half-life [2] | half-life [3] | half-life [4] | Remaining [6] | half-life [7] | half-life [8] | half-life [10] | degraded at 18 h [11] | half-life [12] | Compound | IC50 [5] | IC50 [9] | Reduction [13]
> 20 h | > 20 h | > 20 h | > 20 h | 68% | > 20 h | > 20 h | > 20 h | 32% | > 20 h | CC(=O)Nc1cc(CO[C@@H]2O[C@@H](COC(=O)c3ccccc3)[C@H](O[C@H]3OC4CO[C@@H](C)OC4[C@H](O)[C@@H]3O)[C@H](O)[C@@H]2O)ccc1Cl (stereo not given in full) | 103 nM | 257 nM | 
> 20 h | > 20 h | > 20 h | > 20 h | 94% | > 20 h | > 20 h | > 20 h |  | > 20 h | CC(=O)Nc1cc(CO[C@@H]2O[C@@H](COC(=O)c3ccccc3)[C@H](O[C@H]3OC4CO[C@@H](Cc5ccccc5)OC4[C@H](O)[C@@H]3O)[C@H](O)[C@@H]2O)ccc1Cl (stereo not given in full) | 35 nM |  | 
> 20 h | > 20 h | > 20 h | > 20 h | 0% | 4 h | > 20 h | 1.7 h |  | 13.3 h | CC(=O)Nc1cc(CO[C@@H]2O[C@@H](COC(=O)c3ccccc3)[C@H](O[C@H]3OC4CO[C@@H](c5ccc(Cl)cc5)OC4[C@H](O)[C@@H]3O)[C@H](O)[C@@H]2O)ccc1Cl (stereo not given in full) | 23 nM | 324 nM | 
> 20 h | > 20 h | 13 h | > 20 h | 0% | 2.3 h | > 20 h | 1.9 h | 100% | 4.2 h | CC(=O)Nc1cc(CO[C@@H]2O[C@@H](COC(=O)c3ccccc3)[C@H](O[C@H]3OC4CO[C@@H](c5ccccc5)OC4[C@H](O)[C@@H]3O)[C@H](O)[C@@H]2O)ccc1Cl (stereo not given in full) | 20 nM | 923 nM | 39%
> 20 h | > 20 h | > 20 h | > 20 h | 53% | > 20 h | > 20 h | > 20 h |  | > 20 h | CC(=O)Nc1cc(CO[C@@H]2O[C@@H](COC(=O)c3ccccc3)[C@H](O[C@H]3OC4CO[C@@H](C(C)C)OC4[C@H](O)[C@@H]3O)[C@H](O)[C@@H]2O)ccc1Cl (stereo not given in full) | 3 nM |  | 
 |  |  |  |  |  |  |  |  |  | CC(=O)Nc1cc(CO[C@@H]2O[C@@H](COC(=O)c3ccccc3)[C@H](O[C@H]3O[C@@H](CO)[C@@H](O)[C@H](O)[C@@H]3O)[C@H](O)[C@@H]2O)ccc1Cl | 34900 nM |  | 
 |  |  |  |  |  |  |  |  |  | CC(=O)Nc1cc(CO[C@@H]2O[C@@H](COC(=O)c3ccccc3)[C@H](O[C@H]3OC4CO[C@@H](c5ccc([N+](=O)[O-])cc5)OC4[C@H](O)[C@@H]3O)[C@H](O)[C@@H]2O)ccc1Cl (stereo not given in full) | 3 nM | 368 nM | 
> 20 h | > 20 h | > 20 h | > 20 h | 97% | > 20 h | > 20 h | > 20 h |  | > 20 h | CC(=O)Nc1cc(CO[C@@H]2O[C@@H](COC(=O)c3ccccc3)[C@H](O[C@H]3OC4CO[C@@H](c5ccncc5)OC4[C@H](O)[C@@H]3O)[C@H](O)[C@@H]2O)ccc1Cl (stereo not given in full) | 3 nM |  | 
> 20 h | > 20 h | > 20 h | > 20 h | 52% | > 20 h | > 20 h | > 20 h |  | > 20 h | CC[C@@H]1OCC2O[C@H](O[C@@H]3[C@H](O)[C@H](O)[C@H](OCc4ccc(Cl)c(NC(C)=O)c4)O[C@H]3COC(=O)c3ccccc3)[C@@H](O)[C@@H](O)C2O1 (stereo not given in full) | 37 nM | 235 nM | 
